Results gathered from unrelated publications.
Compare with care: the assays were run in different laboratories.
Nectin-4: Nectin-4 (Homo sapiens, UniProt Q96NY8)
Oprm1: Mu-type opioid receptor (Oprm1, Mus musculus, UniProt P42866)
SIGMAR1: Sigma non-opioid intracellular receptor 1 (SIGMAR1, Homo sapiens, UniProt Q99720)
PFF0160c: Dihydroorotate dehydrogenase (quinone), mitochondrial (PFF0160c, Plasmodium falciparum, UniProt Q08210)

CCCC[C@@H]1NC(=O)[C@H](Cc2ccc(O)cc2)NC(=O)[C@@H]2CCCN2C(=O)[C@H](CC(=O)O)NC(=O)[C@H](C)NC(=O)[C@H](Cc2ccccc2)NC(=O)[C@@H]2CSCCC(=O)N3CN(CN(C3)C(=O)CCSC[C@@H](C(=O)N[C@@H](CNC(=O)CCc3cn(CCOCCOCCOCCOCCOCCOCCOCCOCCOCCOCCOCCOCCOCCOCCOCCOCCOCCOCCOCCOCCOCCOCCOCCNC(=O)N[C@H]4CSCCC(=O)N5CN6CN(C5)C(=O)CCSC[C@H](NC(=O)[C@@H](CC(=O)O)NC(=O)[C@H](Cc5cccc7ccccc57)NC(=O)[C@@H]5CCCN5C4=O)C(=O)N[C@@H](CCSC)C(=O)N[C@@H](CCCCNC(=N)N)C(=O)N[C@@H](CC(=O)O)C(=O)N[C@@H](Cc4c[nH]c5ccccc45)C(=O)N[C@@H](CO)C(=O)N[C@@H]([C@@H](C)O)C(=O)N4CCC[C@H]4C(=O)N4C[C@H](O)C[C@H]4C(=O)N[C@@H](Cc4c[nH]c5ccccc45)C(=O)N[C@H](C(N)=O)CSCCC6=O)nn3)C(N)=O)NC1=O)C(=O)CCSC[C@H](NC(=O)[C@H](C)NC(C)=O)C(=O)N[C@@H]([C@@H](C)CC)C(=O)N[C@@H](CCC(=O)O)C(=O)N[C@@H](CCC(=O)O)C(=O)NCC(=O)N[C@@H](CCC(N)=O)C(=O)N[C@@H](Cc1ccc(O)cc1)C(=O)N2  Kd (Nectin-4; binding; SPR): 1.8 nM
O=C(N[C@H]1C=C[C@@]2(O)[C@H]3Cc4ccc(O)c5c4[C@@]2(CCN3CC2CC2)[C@H]1O5)c1c[nH]c2cnccc12  Ki (Oprm1; ligand displacement; radioligand): 1.16 nM
COc1ccc(CN2CCN(Cc3ccccc3)CC2)cc1  Ki (SIGMAR1; ligand displacement; radioligand): 13.8 nM
CCCC[C@@H]1NC(=O)[C@H](Cc2ccc(O)cc2)NC(=O)[C@@H]2CCCN2C(=O)[C@H](CC(=O)O)NC(=O)[C@H](C)NC(=O)[C@H](Cc2ccccc2)NC(=O)[C@@H]2CSCCC(=O)N3CN(CN(C3)C(=O)CCSC[C@@H](C(=O)N[C@@H](C)C(N)=O)NC1=O)C(=O)CCSC[C@H](NC(C)=O)C(=O)N[C@@H](CC(C)(C)C)C(=O)N1CCC[C@H]1C(=O)N[C@@H](CCC(=O)O)C(=O)N[C@H](CCCCNC(=O)CCc1cn(CCOCCOCCOCCOCCOCCC(=O)NCCCC[C@H]3NC(=O)[C@H](Cc4cccc5ccccc45)NC(=O)[C@@H]4CCCN4C(=O)[C@@H](NC(C)=O)CSCCC(=O)N4CN5CN(C4)C(=O)CCSC[C@H](NC3=O)C(=O)N[C@@H](CCSC)C(=O)N[C@@H](CCCCNC(=N)N)C(=O)N[C@@H](CCC(=O)O)C(=O)N[C@@H](Cc3c[nH]c4ccccc34)C(=O)N[C@@H](CO)C(=O)N[C@@H]([C@@H](C)O)C(=O)N3CCC[C@H]3C(=O)N3C[C@H](O)C[C@H]3C(=O)N[C@@H](Cc3c[nH]c4ccccc34)C(=O)N[C@H](C(N)=O)CSCCC5=O)nn1)C(=O)N1CCC[C@H]1C(=O)N[C@@H](Cc1ccc(O)cc1)C(=O)N2  Kd (Nectin-4; binding; SPR): 1.8 nM
CCn1cc(C(=O)NC2CCNCC2)n(Cc2ccccc2)c1=O  IC50 (Dihydroorotate dehydrogenase (quinone), mitochondrial (PFF0160c, Plasmodium falciparum, UniProt Q08210, E182D); enzyme activity; inhibitor; absorbance): 8940 nM
O=C(N[C@@H]1C=C[C@@]2(O)[C@H]3Cc4ccc(O)c5c4[C@@]2(CCN3CC2CC2)[C@H]1O5)c1c[nH]c2ccncc12  Ki (Oprm1; ligand displacement; radioligand): 0.94 nM
CCn1c(-c2ccccc2)cc2nnc3ccccc3c21  IC50 (PFF0160c; enzyme activity; inhibitor; absorbance): 458 nM
COc1cc2nc(N3CCCN(C)CC3)nc(NC3CCN(Cc4ccccc4)CC3)c2cc1OC  Ki (SIGMAR1; ligand displacement; radioligand): > 10000 nM
Cc1noc(-c2cccs2)c1C(=O)NCCc1cccc(Cl)c1  IC50 (PFF0160c; enzyme activity; inhibitor; absorbance): 689 nM
O=C(N[C@@H]1C=C[C@@]2(O)[C@H]3Cc4ccc(O)c5c4[C@@]2(CCN3CC2CC2)[C@H]1O5)c1c[nH]c2ncccc12  Ki (Oprm1; ligand displacement; radioligand): 0.28 nM
CCCC[C@@H]1NC(=O)[C@H](Cc2ccc(O)cc2)NC(=O)[C@@H]2CCCN2C(=O)[C@H](CC(=O)O)NC(=O)[C@H](C)NC(=O)[C@H](Cc2ccccc2)NC(=O)[C@@H]2CSCCC(=O)N3CN(CN(C3)C(=O)CCSC[C@@H](C(=O)N[C@@H](C)C(N)=O)NC1=O)C(=O)CCSC[C@H](NC(C)=O)C(=O)N[C@@H](CC(C)(C)C)C(=O)N1CCC[C@H]1C(=O)N[C@@H](CCC(=O)O)C(=O)N[C@H](CCCCNC(=O)CCc1cn(CCOCCOCCOCCOCCOCCC(=O)NCCCC[C@H]3NC(=O)[C@H](Cc4cccc5ccccc45)NC(=O)[C@@H]4CCCN4C(=O)[C@@H](NC(C)=O)CSCCC(=O)N4CN5CN(C4)C(=O)CCSC[C@H](NC3=O)C(=O)N[C@@H](CCSC)C(=O)N[C@@H](CCCCNC(=N)N)C(=O)N[C@@H](CC(=O)O)C(=O)N[C@@H](Cc3c[nH]c4ccccc34)C(=O)N[C@@H](CO)C(=O)N[C@@H]([C@@H](C)O)C(=O)N3CCC[C@H]3C(=O)N3C[C@H](O)C[C@H]3C(=O)N[C@@H](Cc3c[nH]c4ccccc34)C(=O)N[C@H](C(N)=O)CSCCC5=O)nn1)C(=O)N1CCC[C@H]1C(=O)N[C@@H](Cc1ccc(O)cc1)C(=O)N2  Kd (Nectin-4; binding; SPR): 1.3 nM
